Data as given in paper PMC6380921 (Environmental science & technology, 2019).

Assays:
[1] = tested on: human liver microsomes (HLMs); settings: cited from earlier work; for ratio of 3–103: 5–95: 4–95: 4’−95 (relative to 4’−95 = 1), HLMs: PCB 95 with HLMs; for enantiomeric fraction (EF) of 5-hydroxylated metabolites, HLMs: metabolism studies with HLMs; for enantiomeric fraction (EF) of 1,2-shift products, HLMs: incubations with HLMs
recombinant human CYP2A6 = biological target: T1, recombinant human CYP2A6 (Homo sapiens, UniProt P11509); assay: PCB biotransformation assay with recombinant human CYP2A6; format: in vitro ADME; settings: for enantiomeric fraction (EF) of OH-PCB metabolite, CYP2A6: EF = Area E1/(Area E1 + Area E2), 50 μM PCB, 60 min, 37 °C, 10 pmol/mL P450; for ratio of 3–103: 5–95: 4–95: 4’−95 (relative to 4’−95 = 1), recombinant CYP2A6: PCB 95 incubation; for metabolite as percent of ΣOH-PCBs of the parent PCB, CYP2A6: racemic PCB 50 µM, 10 pmol P450/mL, 37°C, mean ± SD
T1 sequence (P11509 1-494): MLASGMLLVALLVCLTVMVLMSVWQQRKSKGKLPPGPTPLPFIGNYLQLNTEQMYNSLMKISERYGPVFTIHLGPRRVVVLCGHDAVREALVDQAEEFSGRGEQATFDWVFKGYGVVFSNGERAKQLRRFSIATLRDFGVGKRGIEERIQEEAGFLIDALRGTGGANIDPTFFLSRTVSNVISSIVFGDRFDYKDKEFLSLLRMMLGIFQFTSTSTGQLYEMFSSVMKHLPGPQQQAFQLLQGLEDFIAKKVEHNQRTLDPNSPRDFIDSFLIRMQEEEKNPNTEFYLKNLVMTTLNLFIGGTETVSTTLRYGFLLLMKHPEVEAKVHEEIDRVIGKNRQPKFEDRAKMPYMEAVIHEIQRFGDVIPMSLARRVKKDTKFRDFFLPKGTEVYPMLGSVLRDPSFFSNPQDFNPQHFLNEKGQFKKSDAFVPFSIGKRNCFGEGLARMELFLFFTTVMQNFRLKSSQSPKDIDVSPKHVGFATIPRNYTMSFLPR

recombinant human CYP2B6 [2] = biological target: T2, recombinant human CYP2B6 (Homo sapiens, UniProt P20813); assay: PCB biotransformation assay with recombinant human CYP2B6; format: in vitro ADME; settings: for enantiomeric fraction (EF) of OH-PCB metabolite, CYP2B6: EF = Area E1/(Area E1 + Area E2), 50 μM PCB, 60 min, 37 °C, 10 pmol/mL P450; for metabolite as percent of ΣOH-PCBs of the parent PCB, CYP2B6: racemic PCB 50 µM, 10 pmol P450/mL, 37°C, mean ± SD
T2 sequence (P20813 1-491): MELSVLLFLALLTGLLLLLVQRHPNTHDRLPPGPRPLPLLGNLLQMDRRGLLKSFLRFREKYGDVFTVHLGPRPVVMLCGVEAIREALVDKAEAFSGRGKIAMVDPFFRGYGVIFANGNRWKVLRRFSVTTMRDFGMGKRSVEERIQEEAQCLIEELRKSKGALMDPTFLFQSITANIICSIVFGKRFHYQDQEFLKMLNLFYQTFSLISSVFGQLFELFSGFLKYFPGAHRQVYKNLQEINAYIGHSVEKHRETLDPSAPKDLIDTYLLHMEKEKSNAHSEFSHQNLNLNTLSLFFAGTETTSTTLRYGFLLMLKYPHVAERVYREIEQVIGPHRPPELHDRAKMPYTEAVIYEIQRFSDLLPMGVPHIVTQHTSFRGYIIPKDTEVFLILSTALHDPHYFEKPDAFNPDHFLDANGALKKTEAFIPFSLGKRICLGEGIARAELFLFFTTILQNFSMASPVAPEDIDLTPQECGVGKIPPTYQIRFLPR

recombinant human CYP3A4 [3] = biological target: T3, recombinant human CYP3A4 (Homo sapiens, UniProt P08684); assay: PCB biotransformation assay with recombinant human CYP3A4; format: in vitro ADME; settings: racemic PCB 50 µM; 10 pmol P450/mL; 37°C
T3 sequence (P08684 whole entry): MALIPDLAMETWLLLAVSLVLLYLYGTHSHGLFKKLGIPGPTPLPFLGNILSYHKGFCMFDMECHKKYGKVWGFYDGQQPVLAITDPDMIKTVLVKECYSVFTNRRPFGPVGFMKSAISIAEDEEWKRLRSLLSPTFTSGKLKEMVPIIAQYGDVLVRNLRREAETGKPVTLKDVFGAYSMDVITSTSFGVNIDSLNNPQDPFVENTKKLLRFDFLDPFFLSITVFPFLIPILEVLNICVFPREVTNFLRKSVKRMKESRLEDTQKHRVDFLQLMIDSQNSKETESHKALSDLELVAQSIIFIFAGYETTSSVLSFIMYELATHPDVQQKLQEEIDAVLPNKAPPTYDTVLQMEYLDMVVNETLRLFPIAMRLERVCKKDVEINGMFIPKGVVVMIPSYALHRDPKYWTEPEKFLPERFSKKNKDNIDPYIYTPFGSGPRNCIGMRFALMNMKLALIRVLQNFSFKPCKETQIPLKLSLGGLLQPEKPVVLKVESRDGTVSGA
Outline: (§1)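 Human P450 co-expressed with human CYP-reductase in E. coli, 10 pmol/mL, in 0.1 M phosphate pH 7.4 with 3 mM MgCl2 and NADPH-regenerating system (~1 mM NADPH final). After 5 min preincubation, racemic PCB added (50 µM final, DMSO ≤0.5% v/v); incubated up to 60 min at 37°C; stopped with ice-cold NaOH plus heating. OH-PCBs identified as methylated derivatives by high-resolution GC/TOF-MS in 60-min extracts. Control Bactosomes; triplicates.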

recombinant human CYP1A2 [4] = biological target: T4, recombinant human CYP1A2 (Homo sapiens, UniProt P05177); assay: PCB biotransformation assay with recombinant human CYP1A2; format: in vitro ADME; settings: racemic PCB 50 µM; 10 pmol P450/mL; 37°C
T4 sequence (P05177 1-516): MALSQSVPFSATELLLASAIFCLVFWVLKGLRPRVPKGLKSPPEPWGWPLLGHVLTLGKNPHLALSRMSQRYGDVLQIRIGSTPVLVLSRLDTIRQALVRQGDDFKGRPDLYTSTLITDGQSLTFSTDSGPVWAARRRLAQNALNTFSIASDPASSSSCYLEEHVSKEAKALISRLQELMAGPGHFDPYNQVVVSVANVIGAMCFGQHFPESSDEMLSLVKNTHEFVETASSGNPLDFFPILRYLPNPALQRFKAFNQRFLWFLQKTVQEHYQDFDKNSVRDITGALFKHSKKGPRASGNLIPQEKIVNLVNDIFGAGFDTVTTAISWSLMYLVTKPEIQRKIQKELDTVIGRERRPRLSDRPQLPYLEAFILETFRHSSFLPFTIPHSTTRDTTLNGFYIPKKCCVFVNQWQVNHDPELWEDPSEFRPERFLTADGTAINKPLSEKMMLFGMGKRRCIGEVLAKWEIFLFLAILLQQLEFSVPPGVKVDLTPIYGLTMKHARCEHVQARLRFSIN
Outline: as §1

recombinant human CYP1A2 [5] = biological target: T4, recombinant human CYP1A2; settings: cited from earlier work
recombinant human CYP3A4 [6] = biological target: T3, recombinant human CYP3A4; settings: cited from earlier work
recombinant human CYP2E1 = recombinant human CYP2E1 (Homo sapiens, UniProt P05181); settings: cited from earlier work
recombinant human CYP2E1, sequence (P05181 whole entry): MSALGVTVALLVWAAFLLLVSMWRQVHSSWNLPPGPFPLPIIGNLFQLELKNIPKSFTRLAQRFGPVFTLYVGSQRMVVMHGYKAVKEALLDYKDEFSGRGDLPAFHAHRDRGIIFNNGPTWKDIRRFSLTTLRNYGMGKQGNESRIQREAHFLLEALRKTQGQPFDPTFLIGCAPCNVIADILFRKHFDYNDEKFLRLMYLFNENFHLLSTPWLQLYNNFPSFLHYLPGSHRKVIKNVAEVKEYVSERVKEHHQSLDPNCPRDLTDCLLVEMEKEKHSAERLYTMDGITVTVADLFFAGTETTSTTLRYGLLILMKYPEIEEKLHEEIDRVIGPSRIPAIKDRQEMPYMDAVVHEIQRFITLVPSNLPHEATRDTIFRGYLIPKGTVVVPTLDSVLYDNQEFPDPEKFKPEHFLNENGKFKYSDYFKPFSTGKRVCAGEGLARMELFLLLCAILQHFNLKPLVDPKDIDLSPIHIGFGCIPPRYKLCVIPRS

recombinant human CYP2B6 [7] = biological target: T2, recombinant human CYP2B6; settings: cited from earlier work

In the case of Oc1c(Cl)cc(Cl)c(-c2cc(Cl)ccc2Cl)c1Cl [3–103], the “ratio of 3–103: 5–95: 4–95: 4’−95 (relative to 4’−95 = 1), HLMs” value [1] is given as 0.11, the “enantiomeric fraction (EF) of OH-PCB metabolite, CYP2A6” value (“enantiomeric fraction (EF) … CYP2A6” below) (recombinant human CYP2A6) is given as 0.99 and the “ratio of 3–103: 5–95: 4–95: 4’−95 (relative to 4’−95 = 1), recombinant CYP2A6” value (recombinant human CYP2A6) is given as 0.11.

For Oc1cc(Cl)c(Cl)c(-c2cc(Cl)ccc2Cl)c1Cl [5–95], the “ratio of 3–103: 5–95: 4–95: 4’−95 (relative to 4’−95 = 1), HLMs” value [1] is given as 0.06, the “formation rate by CYP2B6, times lower compared to CYP2A6” value (recombinant human CYP2B6 [2]; PCB 95 incubation) is given as 2 times and the “ratio of 3–103: 5–95: 4–95: 4’−95 (relative to 4’−95 = 1), recombinant CYP2A6” value (recombinant human CYP2A6) is given as 0.04.

For Oc1cc(Cl)c(-c2ccc(Cl)cc2Cl)c(Cl)c1Cl [4–91], the “enantiomeric fraction (EF) of OH-PCB metabolite, CYP2B6” value (from here on “enantiomeric fraction (EF) … CYP2B6”) (recombinant human CYP2B6 [2]) was 0.60 and the “enantiomeric fraction (EF) … CYP2A6” value (recombinant human CYP2A6) was 0.39.

With Clc1ccc(-c2c(Cl)ccc(Cl)c2Cl)c(Cl)c1 [PCB 91, 2,2’,3,4’,6-pentachlorobiphenyl] the “OH-PCB metabolites detected in incubations with CYP3A4” value (recombinant human CYP3A4 [3]) was “no metabolites were detected” and the “OH-PCB metabolites detected in incubations with CYP1A2” value (recombinant human CYP1A2 [4]) was “no metabolites were detected”.

For Oc1cc(Cl)c(-c2c(Cl)ccc(Cl)c2Cl)c(Cl)c1Cl [4–136], the “enantiomeric fraction (EF) … CYP2A6” value (recombinant human CYP2A6) was 0.10 and the “metabolite as percent of ΣOH-PCBs of the parent PCB, CYP2A6” value (shortened to “metabolite as percent … CYP2A6”) (recombinant human CYP2A6) was 64 ± 2%.

With Clc1ccc(Cl)c(-c2c(Cl)ccc(Cl)c2Cl)c1Cl [PCB 136, 2,2’,3,3’,6,6’-hexachlorobiphenyl] the “OH-PCB metabolites detected in incubations with CYP3A4” value (recombinant human CYP3A4 [3]) was “no metabolites were detected” and the “OH-PCB metabolites detected in incubations with CYP1A2” value (recombinant human CYP1A2 [4]) was “no metabolites were detected”.

For Oc1cc(Cl)c(Cl)c(-c2ccc(Cl)cc2Cl)c1Cl [5–91], the “enantiomeric fraction (EF) of 5-hydroxylated metabolites, HLMs” value [1] is given as 0.47, the “enantiomeric fraction (EF) … CYP2B6” value (recombinant human CYP2B6 [2]) is given as 0.49 and the “metabolite as percent of ΣOH-PCBs of the parent PCB, CYP2B6” value (from here on “metabolite as percent … CYP2B6”) (recombinant human CYP2B6 [2]) is given as 98.4 ± 0.1%.

For Oc1cc(Cl)c(Cl)c(-c2c(Cl)ccc(Cl)c2Cl)c1Cl [5–136], the “ratio of 5–136: 4–136 (4–136 = 1), HLMs” value ([1]; PCB 136 with HLMs) is given as 0.39, the “ratio of 5–136: 4–136 (4–136 = 1), HLMs, earlier study” value ([1]; PCB 136 with HLMs) is given as 1.3 and the “enantiomeric fraction (EF) of 5-hydroxylated metabolites, HLMs” value [1] is given as 0.31. For the same compound, the “enantiomeric fraction (EF) … CYP2B6” value (recombinant human CYP2B6 [2]) was 0.50, the “metabolite as percent … CYP2B6” value (recombinant human CYP2B6 [2]) was 94 ± 0.3% and the “ratio of 5–136: 4–136 (4–136 = 1) formed with CYP2A6” value (recombinant human CYP2A6; PCB 136 incubation) was 0.3.

For Oc1cc(Cl)c(Cl)c(-c2ccc(Cl)c(Cl)c2Cl)c1Cl [5’−132], the “enantiomeric fraction (EF) of 5-hydroxylated metabolites, HLMs” value [1] is listed as 0.19, the “enantiomeric fraction (EF) … CYP2B6” value (recombinant human CYP2B6 [2]) is listed as 0.32 and the “metabolite as percent … CYP2B6” value (recombinant human CYP2B6 [2]) is listed as 81 ± 7%.

In the case of Clc1ccc(Cl)c(-c2c(Cl)ccc(Cl)c2Cl)c1 [PCB 95, 2,2’,3,5’,6-pentachlorobiphenyl], the “metabolism by recombinant CYP1A2, earlier studies” value (recombinant human CYP1A2 [5]) is listed as “did not metabolize”, the “OH-PCB metabolites detected in incubations with CYP3A4” value (recombinant human CYP3A4 [3]) is listed as “no metabolites were detected” and the “metabolism by recombinant CYP3A4, earlier studies” value (recombinant human CYP3A4 [6]) is listed as “did not metabolize”. For the same compound, the “OH-PCB metabolites detected in incubations with CYP1A2” value (recombinant human CYP1A2 [4]) was “no metabolites were detected”, the “oxidation by CYP2E1, earlier studies” value (recombinant human CYP2E1) was “did not observe any oxidation” and the “oxidation by CYP2B6, earlier studies” value (recombinant human CYP2B6 [7]) was “did not observe any oxidation”.

For Clc1ccc(-c2c(Cl)ccc(Cl)c2Cl)c(Cl)c1Cl [PCB 132, 2,2’,3,3’,4,6’-hexachlorobiphenyl], the “OH-PCB metabolites detected in incubations with CYP3A4” value (recombinant human CYP3A4 [3]) was “no metabolites were detected” and the “OH-PCB metabolites detected in incubations with CYP1A2” value (recombinant human CYP1A2 [4]) was “no metabolites were detected”.

For Clc1ccc(Cl)c(-c2cc(Cl)ccc2Cl)c1 [PCB 52, 2,2’,5,5’-tetrachlorobiphenyl], the “metabolism by recombinant CYP1A2, earlier studies” value (recombinant human CYP1A2 [5]) is listed as “did not metabolize”, the “metabolism by recombinant CYP3A4, earlier studies” value (recombinant human CYP3A4 [6]) is listed as “did not metabolize” and the “oxidation by CYP2E1, earlier studies” value (recombinant human CYP2E1) is listed as “did not observe any oxidation”. The “oxidation by CYP2B6, earlier studies” value (recombinant human CYP2B6 [7]) was “did not observe any oxidation”.

For Oc1c(Cl)cc(Cl)c(-c2ccc(Cl)c(Cl)c2Cl)c1Cl [3’−140], the “enantiomeric fraction (EF) of 1,2-shift products, HLMs” value [1] is listed as 0.84 and the “metabolite as percent … CYP2A6” value (recombinant human CYP2A6) is listed as 67 ± 1%.

In the case of Oc1c(Cl)cc(Cl)c(-c2ccc(Cl)cc2Cl)c1Cl [3–100], the “enantiomeric fraction (EF) of 1,2-shift products, HLMs” value [1] is listed as 0.85, the “enantiomeric fraction (EF) … CYP2A6” value (recombinant human CYP2A6) is listed as 0.92 and the “metabolite as percent … CYP2A6” value (recombinant human CYP2A6) is listed as 81 ± 2%.
